From ChEMBL document CHEMBL1667799, “HIV-1 integrase strand-transfer inhibitors: design, synthesis and molecular modeling investigation” (Eur J Med Chem, 2011) come the findings set out here.

For series [1], the target named is Human immunodeficiency virus type 1 integrase (Human immunodeficiency virus 1, UniProt Q7ZJM1). The series is described as follows: Inhibition of HIV-1 integrase after 1 hr by ELISA.
For series [2], the system named is Human immunodeficiency virus 1. Description: Antiviral activity against HIV1 3B infected in human MT4 cells assessed as inhibition of virus-induced cytopathic effect by MTT assay. The series is classed as functional, organism-based. Particulars: Human immunodeficiency virus 1, 3B. The method in brief: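 HIV-1 IIIB stock titrated on MT-4 cells to set CCID50. MT-4 cells infected with 100–300 CCID50 in presence of five-fold serial drug dilutions. Viability read by MTT reduction to formazan, measured spectrophotometrically. EC50 is concentration giving 50% protection against viral CPE. Values are averages ± SD.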

Series [3] is described as follows: Cytotoxicity against human MT4 cells by MTT assay. The series is classed as cell-based. Put shortly:
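MT-4 cell viability read by MTT reduction to formazan by mitochondrial dehydrogenase, measured spectrophotometrically, across drug dilutions. CC50 is concentration reducing MT-4 viability by 50%. Values are averages ± SD.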

A short description of series [4]: Selectivity index, ratio of CC50 for human MT4 cells to EC50 for HIV13B. The series is classed as toxicity, cell-based. Particulars: read-out: Ratio CC50/EC50. The method in brief: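 Index calculated as CC50/EC50. CC50 is the concentration reducing MT-4 viability by 50%. EC50 is 50% protection against HIV-1 IIIB CPE after infection with 100–300 CCID50, across five-fold serial dilutions. Both are read by MTT assay.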

Series [5] addresses Human immunodeficiency virus type 1 integrase (Human immunodeficiency virus 1) (UniProt Q7ZJM1).

A value given as a limit tells only on which side of the number the result lay.

Chain of Human immunodeficiency virus type 1 integrase (Q7ZJM1 whole entry): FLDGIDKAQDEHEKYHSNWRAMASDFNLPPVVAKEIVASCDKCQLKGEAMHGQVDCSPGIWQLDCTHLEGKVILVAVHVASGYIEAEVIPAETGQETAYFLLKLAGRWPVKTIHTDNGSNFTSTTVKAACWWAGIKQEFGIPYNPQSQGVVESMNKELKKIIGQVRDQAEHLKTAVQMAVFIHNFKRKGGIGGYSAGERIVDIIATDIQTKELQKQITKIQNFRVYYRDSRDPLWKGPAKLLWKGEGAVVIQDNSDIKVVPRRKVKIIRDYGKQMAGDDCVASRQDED
Chain of Human immunodeficiency virus type 1 integrase (Human immunodeficiency virus 1) (Q7ZJM1 as listed by the source): as the sequence (Q7ZJM1 whole entry) above

For `CCOC(=O)/C(O)=C/C(=O)c1cn(Cc2ccc(F)cc2)c2ccc(OC)c(OC)c12`, half-maximal inhibition in series [1] (IC50) was put at 0.9 µM. The EC50 in series [2] amounted to 3.96 µM. In series [3], this molecule showed a CC50 of 111 µM. Further, the selectivity ratio in series [4] stood at 28. In addition, the C50 in series [5] is 0.015 µM.

For the molecule `CCOC(=O)/C(O)=C/C(=O)c1cn(Cc2ccc(F)cc2)c2cc(OC)c(OC)cc12`, 4.4 µM corresponded to half-maximal inhibition in series [1] (IC50). In addition, the EC50 in series [2] is greater than 21.8 µM. The molecule also had a CC50 in series [3] of 21.8 µM. Further, the selectivity ratio in series [4] is less than 1. The molecule further gave a C50 in series [5] of 7.69 µM.

`COc1ccc2c(C(=O)/C=C(\O)C(=O)O)cn(Cc3ccc(F)cc3)c2c1OC`: the IC50 in series [1] is 3.55 µM. In addition, the EC50 in series [2] worked out at 14.7 µM. The molecule further had a CC50 in series [3] of 130 µM. In series [4], the selectivity ratio came out at 9. The same molecule showed a C50 in series [5] of 6.37 µM.

Molecule `CCOC(=O)/C(O)=C/C(=O)c1cn(Cc2ccc(F)cc2)c2cc(OC)cc(OC)c12` came in with an IC50 in series [1] of 2.79 µM. The EC50 in series [2] turned out to be 2.48 µM. In series [3], this molecule gave a CC50 of 55.4 µM. For the same molecule, in series [4], the selectivity ratio was found to be 22. This molecule also displayed a C50 in series [5] of 1.29 µM.

Take `COc1cccc2c1c(C(=O)/C=C(\O)C(=O)O)cn2Cc1ccc(F)cc1`: in series [4], the selectivity ratio worked out at 70. Also, the C50 in series [5] was determined as 0.14 µM.

`COc1cc2c(C(=O)/C=C(\O)C(=O)O)cn(Cc3ccc(F)cc3)c2cc1OC` returned an IC50 in series [1] of 0.547 µM. Also, in series [2], the EC50 stood at 10.5 µM. In series [3], this molecule yielded a CC50 of 65.5 µM. For the same molecule, the selectivity ratio in series [4] came out at 6. The C50 in series [5] is 0.119 µM.

The molecule `CCOC(=O)/C(O)=C/C(=O)c1cn(Cc2ccc(F)cc2)c2c(OC)cc(OC)cc12` displayed a half-maximal inhibitory concentration (IC50) in series [1] of 18.1 µM. Moreover, the EC50 in series [2] is greater than 62.1 µM. The molecule also had a CC50 in series [3] of 62.1 µM. Also, in series [4], the selectivity ratio was less than 1. In series [5], this molecule had a C50 of 34.9 µM.

On to `COc1cc(OC)c2c(c1)c(C(=O)/C=C(\O)C(=O)O)cn2Cc1ccc(F)cc1`, for which the IC50 in series [1] was determined as 0.251 µM. Further, in series [2], the EC50 was 8.51 µM. In series [3], this molecule returned a CC50 of 58.5 µM. The selectivity ratio in series [4] worked out at 7. This molecule displayed a C50 in series [5] of 0.006 µM.

As to `CCOC(=O)/C(O)=C/C(=O)c1cn(Cc2ccc(F)cc2)c2c(OC)c(OC)ccc12`, half-maximal inhibition in series [1] (IC50) was put at 7.41 µM. The EC50 in series [2] turned out to be 10.4 µM. Further, the 50% cytotoxic concentration (CC50) in series [3] turned out to be 119 µM. Moreover, the selectivity ratio in series [4] was found to be 11. Also, the C50 in series [5] came to 17.4 µM.

In turn, `COc1cc(OC)c2c(C(=O)/C=C(\O)C(=O)O)cn(Cc3ccc(F)cc3)c2c1` showed an IC50 in series [1] of 0.47 µM. Moreover, the EC50 in series [2] was determined as 3.2 µM. This molecule also came in with a CC50 in series [3] of 20.7 µM. Moreover, in series [4], the selectivity ratio was determined as 6. This molecule displayed a C50 in series [5] of 0.28 µM.

Consider `COc1ccc2c(c(C(=O)/C=C(\O)C(=O)O)cn2Cc2ccc(F)cc2)c1OC`, for which, in series [1], 1.45 µM corresponded to half-maximal inhibition (IC50). The EC50 in series [2] was 1.21 µM. The same molecule showed a CC50 in series [3] of 126 µM. In addition, the selectivity ratio in series [4] was 104. This molecule gave a C50 in series [5] of 0.047 µM.

`Cc1nnc(C(=O)NC(C)(C)c2nc(C(=O)NCc3ccc(F)cc3)c(O)c(=O)n2C)o1` came in with a CC50 in series [3] greater than 18 µM.

As to `CCOC(=O)/C(O)=C/C(=O)c1cn(Cc2ccc(F)cc2)c2c(OC)ccc(OC)c12`, in series [5], the C50 is 0.66 µM.
